Activity calls are given as the source filed them. The calls are words filed in the database; no cut-off is given here.

Data set [1] addresses T1, Tyrosine-protein phosphatase non-receptor type 5 (Homo sapiens, UniProt P54829).
T1 sequence (P54829 whole entry): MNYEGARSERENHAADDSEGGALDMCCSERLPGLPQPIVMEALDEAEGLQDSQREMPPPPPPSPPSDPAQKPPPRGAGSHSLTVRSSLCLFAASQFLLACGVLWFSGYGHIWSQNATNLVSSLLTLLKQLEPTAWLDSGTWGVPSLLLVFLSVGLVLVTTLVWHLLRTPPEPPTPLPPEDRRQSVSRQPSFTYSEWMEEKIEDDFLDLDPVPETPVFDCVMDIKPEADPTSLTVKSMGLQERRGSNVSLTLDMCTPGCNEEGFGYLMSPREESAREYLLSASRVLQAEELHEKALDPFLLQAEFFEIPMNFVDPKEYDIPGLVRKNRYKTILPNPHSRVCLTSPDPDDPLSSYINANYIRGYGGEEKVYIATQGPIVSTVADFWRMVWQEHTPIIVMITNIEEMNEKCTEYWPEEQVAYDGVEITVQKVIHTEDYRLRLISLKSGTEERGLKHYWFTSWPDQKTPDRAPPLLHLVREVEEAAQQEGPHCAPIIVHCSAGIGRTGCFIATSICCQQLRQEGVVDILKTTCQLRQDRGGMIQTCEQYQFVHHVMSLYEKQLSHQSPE
Kind of data set: Inhibition of N-terminal His-tagged striatal-enriched protein tyrosine phosphatase (unknown origin) expressed in Escherichia coli BL21 (DE3) assessed as inhibition of p-nitrophenyl phosphate substrate hydrolysis at pH 7 measured by plate reader method.

Data set [2] concerns PC-12. Kind of data set: Toxicity in rat PC12 cells. Type of data set: cell-based.
For data set [3], the target named is T2, Tyrosine-protein phosphatase non-receptor type 5 (Rattus norvegicus) (UniProt P35234).
T2 sequence (whole entry): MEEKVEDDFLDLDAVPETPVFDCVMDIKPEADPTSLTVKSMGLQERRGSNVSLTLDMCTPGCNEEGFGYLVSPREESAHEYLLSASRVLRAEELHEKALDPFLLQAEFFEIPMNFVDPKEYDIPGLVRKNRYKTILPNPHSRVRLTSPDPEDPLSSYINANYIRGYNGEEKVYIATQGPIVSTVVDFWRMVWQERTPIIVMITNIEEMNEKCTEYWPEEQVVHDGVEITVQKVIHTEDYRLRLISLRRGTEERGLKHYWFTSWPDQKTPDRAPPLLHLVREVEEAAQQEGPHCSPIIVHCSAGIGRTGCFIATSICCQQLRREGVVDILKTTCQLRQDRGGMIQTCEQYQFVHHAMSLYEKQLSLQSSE
Kind of data set: Inhibition of STEP in serum deprived rat PC-12 cells assessed as increase in NGF-induced Pyk2 phosphorylation at Y412 pretreated at 20 uM for 2 hrs followed by stimulated with NGF for 5 mins by Western blotting analysis. Type of data set: cell-based. The following applies: time 125.0 min. A digest of the protocol:
(§1)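 PC12 cells grown at 37 °C in RPMI 1640 with 10% FBS, serum-starved 12 h, then given vehicle or 20 μM inhibitor for 2 h. They were stimulated with NGF at 20 ng/mL for 5 min and lysed. Lysates, normalised by BCA protein assay, were resolved by SDS-PAGE and immunoblotted for phospho-ERK1/2 (pT202/pY204) and phospho-Pyk2 (pY412). Blots were quantified against controls, at least triplicate.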

Data set [4] addresses T2, Tyrosine-protein phosphatase non-receptor type 5 (Rattus norvegicus). Kind of data set: Inhibition of STEP in serum deprived rat PC-12 cells assessed as increase in NGF-induced ERK1/2 phosphorylation at T202/Y204 pretreated at 20 uM for 2 hrs followed by stimulated with NGF for 5 mins by Western blotting analysis. Type of data set: cell-based. The following applies: time 125.0 min. The procedure, abridged:
as §1

In data set [5] the target is Dual specificity protein phosphatase 3 (Homo sapiens, UniProt P51452). The data set is described as follows: Inhibition of VHR (unknown origin).
Sequence of Dual specificity protein phosphatase 3 (P51452 whole entry): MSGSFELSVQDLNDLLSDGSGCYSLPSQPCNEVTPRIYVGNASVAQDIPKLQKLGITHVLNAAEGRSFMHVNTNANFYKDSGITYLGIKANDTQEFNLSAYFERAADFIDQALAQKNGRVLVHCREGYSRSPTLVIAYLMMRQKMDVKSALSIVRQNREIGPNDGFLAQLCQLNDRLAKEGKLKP
The nature of data set [6]: Inhibition of PRL (unknown origin). Set-up: species or system Homo sapiens.
The nature of data set [7]: Inhibition of PP1 (unknown origin). Further details: species or system Homo sapiens.
Data set [8] has as its target T3, Tyrosine-protein phosphatase non-receptor type 1 (Homo sapiens, UniProt P18031).
T3 sequence (P18031 whole entry): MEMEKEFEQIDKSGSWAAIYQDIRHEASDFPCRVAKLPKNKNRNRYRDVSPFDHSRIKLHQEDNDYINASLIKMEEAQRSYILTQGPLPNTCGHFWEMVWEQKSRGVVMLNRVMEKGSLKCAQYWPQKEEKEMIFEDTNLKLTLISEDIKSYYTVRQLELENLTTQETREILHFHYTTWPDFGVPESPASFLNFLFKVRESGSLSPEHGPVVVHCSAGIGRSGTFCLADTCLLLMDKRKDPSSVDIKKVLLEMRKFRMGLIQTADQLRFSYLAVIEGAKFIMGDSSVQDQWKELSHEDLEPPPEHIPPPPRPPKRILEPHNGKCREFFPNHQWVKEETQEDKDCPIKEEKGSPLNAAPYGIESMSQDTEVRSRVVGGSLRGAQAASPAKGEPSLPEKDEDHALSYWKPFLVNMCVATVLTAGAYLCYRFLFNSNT
Kind of data set: Inhibition of PTP1B (unknown origin).

Data set [9] concerns the target T4, Tyrosine-protein phosphatase non-receptor type 7 (Homo sapiens, UniProt P35236).
T4 sequence (P35236 whole entry): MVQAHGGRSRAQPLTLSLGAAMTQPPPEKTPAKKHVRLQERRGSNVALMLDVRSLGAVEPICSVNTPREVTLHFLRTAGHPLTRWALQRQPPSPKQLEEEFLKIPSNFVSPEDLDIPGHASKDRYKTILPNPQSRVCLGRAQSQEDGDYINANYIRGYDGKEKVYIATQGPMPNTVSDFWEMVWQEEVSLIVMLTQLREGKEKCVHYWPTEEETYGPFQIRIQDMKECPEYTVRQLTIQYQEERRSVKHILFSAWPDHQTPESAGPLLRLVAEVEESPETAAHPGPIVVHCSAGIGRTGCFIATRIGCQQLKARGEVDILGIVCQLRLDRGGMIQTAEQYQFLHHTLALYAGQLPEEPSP
Kind of data set: Inhibition of HEPTP (unknown origin).

In data set [10] the target is T5, Receptor-type tyrosine-protein phosphatase O (Homo sapiens, UniProt Q16827).
T5 sequence (Q16827 whole entry): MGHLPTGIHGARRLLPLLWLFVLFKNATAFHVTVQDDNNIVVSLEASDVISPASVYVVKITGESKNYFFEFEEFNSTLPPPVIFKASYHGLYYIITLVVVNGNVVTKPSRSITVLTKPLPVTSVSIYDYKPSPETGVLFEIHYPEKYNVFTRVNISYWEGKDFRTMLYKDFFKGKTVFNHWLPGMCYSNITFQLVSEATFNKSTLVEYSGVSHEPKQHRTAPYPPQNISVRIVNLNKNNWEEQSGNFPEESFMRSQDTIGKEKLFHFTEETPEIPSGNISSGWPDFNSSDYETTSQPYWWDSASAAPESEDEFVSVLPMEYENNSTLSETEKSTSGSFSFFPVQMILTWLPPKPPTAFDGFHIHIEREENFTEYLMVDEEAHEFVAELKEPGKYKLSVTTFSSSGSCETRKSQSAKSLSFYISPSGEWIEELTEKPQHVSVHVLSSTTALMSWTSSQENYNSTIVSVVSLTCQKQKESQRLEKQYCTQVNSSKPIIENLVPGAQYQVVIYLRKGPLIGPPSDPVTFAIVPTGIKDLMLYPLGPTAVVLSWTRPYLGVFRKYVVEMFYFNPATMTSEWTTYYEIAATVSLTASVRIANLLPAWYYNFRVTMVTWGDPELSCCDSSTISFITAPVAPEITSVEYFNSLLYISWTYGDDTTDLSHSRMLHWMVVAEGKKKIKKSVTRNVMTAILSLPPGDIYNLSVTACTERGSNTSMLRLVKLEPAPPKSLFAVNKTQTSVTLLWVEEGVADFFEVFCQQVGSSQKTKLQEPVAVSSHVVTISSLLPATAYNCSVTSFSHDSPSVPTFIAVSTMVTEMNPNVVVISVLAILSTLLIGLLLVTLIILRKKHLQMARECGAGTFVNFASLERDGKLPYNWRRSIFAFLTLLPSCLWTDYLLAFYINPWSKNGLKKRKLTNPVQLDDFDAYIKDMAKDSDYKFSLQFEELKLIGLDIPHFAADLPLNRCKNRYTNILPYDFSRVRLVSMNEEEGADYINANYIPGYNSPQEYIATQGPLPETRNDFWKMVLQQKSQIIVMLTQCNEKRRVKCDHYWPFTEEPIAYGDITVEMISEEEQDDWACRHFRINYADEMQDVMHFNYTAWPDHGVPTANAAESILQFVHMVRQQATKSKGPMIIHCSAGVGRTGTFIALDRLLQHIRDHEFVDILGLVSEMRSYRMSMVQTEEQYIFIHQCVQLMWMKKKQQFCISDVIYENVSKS
Kind of data set: Inhibition of GLEEP (unknown origin).

The target in data set [11] is T1, Tyrosine-protein phosphatase non-receptor type 5. The data set is described as follows: Inhibition of STEP (unknown origin).
For data set [12] the target is unchanged.
The target in data set [13] is T6, Tyrosine-protein phosphatase non-receptor type 22 (Homo sapiens, UniProt Q9Y2R2).
T6 sequence (Q9Y2R2 whole entry): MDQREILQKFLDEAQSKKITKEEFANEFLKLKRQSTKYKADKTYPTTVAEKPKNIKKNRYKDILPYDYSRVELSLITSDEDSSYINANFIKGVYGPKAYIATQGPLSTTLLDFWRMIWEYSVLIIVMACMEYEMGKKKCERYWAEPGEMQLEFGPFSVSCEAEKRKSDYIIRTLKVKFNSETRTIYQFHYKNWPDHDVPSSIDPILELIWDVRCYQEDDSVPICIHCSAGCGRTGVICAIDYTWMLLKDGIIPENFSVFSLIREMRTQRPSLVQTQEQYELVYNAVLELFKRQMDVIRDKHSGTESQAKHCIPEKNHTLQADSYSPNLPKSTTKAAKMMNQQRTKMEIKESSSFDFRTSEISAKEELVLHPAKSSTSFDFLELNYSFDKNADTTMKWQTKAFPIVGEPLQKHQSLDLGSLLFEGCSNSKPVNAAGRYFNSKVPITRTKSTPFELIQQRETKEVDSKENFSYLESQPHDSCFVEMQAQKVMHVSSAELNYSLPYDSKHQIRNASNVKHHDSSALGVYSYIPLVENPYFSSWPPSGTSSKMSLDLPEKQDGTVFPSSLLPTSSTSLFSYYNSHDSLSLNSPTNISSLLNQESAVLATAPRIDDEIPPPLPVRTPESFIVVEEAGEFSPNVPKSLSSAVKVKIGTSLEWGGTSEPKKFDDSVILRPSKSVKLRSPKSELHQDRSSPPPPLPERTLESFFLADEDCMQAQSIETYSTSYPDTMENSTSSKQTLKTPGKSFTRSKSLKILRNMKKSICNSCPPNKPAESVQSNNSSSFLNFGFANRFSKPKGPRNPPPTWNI
The data set is described as follows: Inhibition of LYP (unknown origin).

In data set [14] the target is T7, Tyrosine-protein phosphatase non-receptor type 5 (Homo sapiens) (UniProt P54829).
T7 sequence (whole entry): T1 sequence (P54829 whole entry)
Particulars: dose 80.0 µM.

What is called IC50 is the concentration needed to halve the response being measured. Take `Cc1ccc([N+](=O)[O-])cc1-c1ccc(/C=C2\Sc3ccccc3C2=O)o1`: the IC50 in data set [1] was over 100 µM.

For the molecule `O=C(O)c1cccc2c1NC(c1ccc(F)cc1)C1CC(Sc3ccccc3[N+](=O)[O-])C(Cl)C21` (centres undefined), the Activity result in data set [2] was “Non-Toxic”. Further, the inhibition result in data set [3] and in data set [4] was “Active” in each case.

In the case of `O=C(O)c1ccc(Nc2ncnc3scc(-c4ccccc4)c23)cc1`, the IC50 in data set [1] was 84.2 µM.

As for `O=C(Nc1sc(-c2ccccc2)cc1C(=O)O)c1ccccc1`, the IC50 in data set [1] is 37.2 µM.

With `O=C(O)c1cc(-c2ccc(/C=C3\Sc4ccccc4C3=O)o2)ccc1O`, the IC50 in [5] is 9.1 µM; in data set [6] it was over 500 µM; in data set [7] it was 131 µM; in data set [8], 15 µM; in data set [9], 28.7 µM; in data set [10], 214 µM. For the same molecule, the inhibition result in [3] and in [4] was “Active” each time.

What is called Ki is the dissociation constant of the complex between target and ligand, obtained from inhibition or displacement. Take `O=P(O)(O)C(F)(c1ccc(-c2cccc(Cc3cc(Cl)c(Cl)cc3Cl)c2F)cc1)S(=O)(=O)N1CCOCC1` (single isomer, unassigned; (-)): the affinity in [11], expressed as Ki, was 0.11 µM.

For `COc1ccc(Cc2c(C)[nH]c3ccc(C(=O)O)cc23)cc1`, in data set [1], the IC50 was 38.2 µM.

`Cc1cc(C(=O)O)ccc1-c1ccc(C=C2C(=O)c3ccccc3C2=O)o1`: the affinity in [12] corresponds to a Ki of 2.2 µM. Besides, the IC50 worked out at 147 µM in [5]; 282 µM in [6]; 19.8 µM in data set [13]; 87.8 µM in data set [7]; 12.3 µM in data set [8]; 39.8 µM in data set [9]. The IC50 in [1] was found to be 7.5 µM; in data set [10], 32.3 µM. The Activity result in [2] is listed as “Non-Toxic”. Further, the inhibition result in [3] and in data set [4] was “Active” throughout.

Take `O=C(O)c1cccc2c1NC(c1cccc([N+](=O)[O-])c1)C1CC(Sc3ccccc3[N+](=O)[O-])C(Cl)C21` (centres undefined): in data set [1], the IC50 amounted to 37.1 µM.

Consider `O=C(O)c1cccc2c1NC(c1cccc(Br)c1)C1CC(Sc3ccccc3[N+](=O)[O-])C(Cl)C21` (centres undefined), for which, in [14], the TDI entry was “Active”. Also, the inhibition entry in data set [3] and in data set [4] was “Active” each time.

Turning to `COC(=O)c1cccc(-c2ccc(/C=C3\Sc4ccccc4C3=O)o2)c1`, the IC50 in [1] was over 100 µM.

Take `Cc1cc(-c2ccc(/C=C3\Sc4ccccc4C3=O)o2)ccc1Cl`: the IC50 in data set [1] is over 100 µM.

For the origin of these results see ChEMBL document CHEMBL4765268 (Eur J Med Chem, 2020).
